According to ChEMBL document CHEMBL4616666, “Discovery of SHP2-D26 as a First, Potent, and Effective PROTAC Degrader of SHP2 Protein” (J Med Chem, 2020):

What was measured:
[1] = target: T1, von Hippel-Lindau disease tumor suppressor/Tyrosine-protein phosphatase non-receptor type 11 (Homo sapiens, UniProt Q06124+P40337); assay: Protac activity at VHL1/SHP2 in human KYSE520 cells assessed as induction of SHP2 degradation at 1 uM measured after 6 hrs by Western blot analysis relative to control; format: cell-based
Method in brief: (§1)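 KYSE520 cells in RPMI 1640 + 10% FBS, 37 °C, 5% CO2, were exposed to degrader for 6 h. SHP2 was measured by Western blot and densitometry, with background-subtracted band normalized to net GAPDH band. Values are the average of three independent experiments.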

[2] = target: T1, von Hippel-Lindau disease tumor suppressor/Tyrosine-protein phosphatase non-receptor type 11; assay: Protac activity at VHL1/SHP2 in human KYSE520 cells assessed as induction of SHP2 degradation at 0.1 uM measured after 6 hrs by Western blot analysis relative to control; format: cell-based; method in brief: as §1
[3] = target: T1, von Hippel-Lindau disease tumor suppressor/Tyrosine-protein phosphatase non-receptor type 11; assay: Protac activity at VHL1/SHP2 in human MV4-11 cells assessed as induction of SHP2 degradation at 0.1 uM measured after 24 hrs by Western blot analysis relative to control; format: cell-based
Method in brief: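 MV4;11 cells in IMDM + 10% FBS were exposed to degrader for 24 h. SHP2 was quantified by Western blot densitometry, with background-subtracted band divided by net GAPDH loading-control band. Average of three independent experiments.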

MV4-11 = assay: Growth inhibition of human MV4-11 cells measured after 4 days by WST8 assay; settings: MV4-11, 96 h
KYSE-520 cell line = assay: Growth inhibition of human KYSE520 cells measured after 4 days by WST8 assay; settings: KYSE-520, 96 h

T1 sequence (P40337 whole entry partner): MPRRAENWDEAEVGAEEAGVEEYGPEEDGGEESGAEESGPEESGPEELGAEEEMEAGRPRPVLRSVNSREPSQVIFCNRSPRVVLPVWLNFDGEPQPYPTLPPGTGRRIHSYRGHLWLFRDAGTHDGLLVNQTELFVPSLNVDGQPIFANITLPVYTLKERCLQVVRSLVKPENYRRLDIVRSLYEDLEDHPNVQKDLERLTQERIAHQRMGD
T1 sequence (Q06124 2-593 limits assumed): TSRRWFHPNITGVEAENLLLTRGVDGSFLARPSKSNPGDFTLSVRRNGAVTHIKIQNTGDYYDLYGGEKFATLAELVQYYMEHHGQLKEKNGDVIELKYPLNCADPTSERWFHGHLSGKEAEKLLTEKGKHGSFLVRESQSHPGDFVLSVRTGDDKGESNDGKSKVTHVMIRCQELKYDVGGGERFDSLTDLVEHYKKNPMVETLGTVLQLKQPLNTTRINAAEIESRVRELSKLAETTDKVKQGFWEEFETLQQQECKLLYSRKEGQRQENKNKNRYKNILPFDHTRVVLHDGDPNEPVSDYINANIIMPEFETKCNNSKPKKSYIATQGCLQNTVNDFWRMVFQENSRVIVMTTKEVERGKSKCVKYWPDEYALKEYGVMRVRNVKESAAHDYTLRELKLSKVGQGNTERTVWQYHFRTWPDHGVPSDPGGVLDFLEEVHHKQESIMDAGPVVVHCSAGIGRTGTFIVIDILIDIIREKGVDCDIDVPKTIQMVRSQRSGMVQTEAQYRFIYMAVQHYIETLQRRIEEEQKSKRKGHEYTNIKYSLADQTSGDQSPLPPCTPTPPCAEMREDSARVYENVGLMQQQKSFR

SMILES	Activity [1]	Activity [2]	Activity [3]	IC50 (MV4-11)	IC50 (KYSE-520 cell line)
Cc1ncsc1-c1ccc([C@H](C)NC(=O)[C@@H]2C[C@@H](O)CN2C(=O)[C@@H](NC(=O)COCCOCCOCCNC(=O)CCC(=O)Nc2cccc(Sc3ncc(N4CCC(C)(N)CC4)nc3N)c2Cl)C(C)(C)C)cc1 (single isomer, unassigned)	> 95%	80%	> 95%	–	–
Cc1ncsc1-c1ccc([C@H](C)NC(=O)[C@@H]2C[C@@H](O)CN2C(=O)[C@@H](NC(=O)CCCCCCCCCNC(=O)CC(=O)Nc2cccc(Sc3ncc(N4CCC(C)(N)CC4)nc3N)c2Cl)C(C)(C)C)cc1 (single isomer, unassigned)	> 95%	> 95%	–	–	–
Cc1ncsc1-c1ccc([C@H](C)NC(=O)[C@@H]2C[C@@H](O)CN2C(=O)[C@@H](NC(=O)CCCCCCCCCCCCCCC(=O)Nc2cccc(Sc3ncc(N4CCC(C)(N)CC4)nc3N)c2Cl)C(C)(C)C)cc1 (single isomer, unassigned)	90%	62%	8%	–	–
Cc1ncsc1-c1ccc([C@H](C)NC(=O)[C@@H]2C[C@@H](O)CN2C(=O)[C@@H](NC(=O)CCCCCCCCCCCN2CCN(CC(=O)Nc3cccc(Sc4ncc(N5CCC(C)(N)CC5)nc4N)c3Cl)CC2)C(C)(C)C)cc1 (single isomer, unassigned)	> 95%	80%	6%	–	–
Cc1ncsc1-c1ccc([C@H](C)NC(=O)[C@@H]2C[C@@H](O)CN2C(=O)[C@@H](NC(=O)CCCCCCCCCCCNC(=O)CCCC(=O)Nc2cccc(Sc3ncc(N4CCC(C)(N)CC4)nc3N)c2Cl)C(C)(C)C)cc1 (single isomer, unassigned)	> 95%	> 95%	–	–	–
Cc1ncsc1-c1ccc([C@H](C)NC(=O)[C@@H]2C[C@@H](O)CN2C(=O)[C@@H](NC(=O)CCCCCNC(=O)CC(=O)Nc2cccc(Sc3ncc(N4CCC(C)(N)CC4)nc3N)c2Cl)C(C)(C)C)cc1 (single isomer, unassigned)	3%	0%	–	–	–
Cc1ncsc1-c1ccc([C@H](C)NC(=O)[C@@H]2C[C@@H](O)CN2C(=O)[C@@H](NC(=O)CCOCCOCCOCCNC(=O)CCC(=O)Nc2cccc(Sc3ncc(N4CCC(C)(N)CC4)nc3N)c2Cl)C(C)(C)C)cc1 (single isomer, unassigned)	87%	32%	85%	–	–
Cc1ncsc1-c1ccc([C@H](C)NC(=O)[C@@H]2C[C@@H](O)CN2C(=O)[C@@H](NC(=O)CCCCCCCCCN2CCN(C(=O)CCC(=O)Nc3cccc(Sc4ncc(N5CCC(C)(N)CC5)nc4N)c3Cl)CC2)C(C)(C)C)cc1 (single isomer, unassigned)	> 95%	> 95%	> 95%	–	–
Cc1ncsc1-c1ccc([C@H](C)NC(=O)[C@@H]2C[C@@H](O)CN2C(=O)[C@@H](NC(=O)CCCCCCCCCCCNC(=O)CCC(=O)Nc2cccc(Sc3ncc(N4CCC(C)(N)CC4)nc3N)c2Cl)C(C)(C)C)cc1	> 95%	> 95%	–	–	–
Cc1ncsc1-c1ccc([C@H](C)NC(=O)[C@@H]2C[C@@H](O)CN2C(=O)[C@@H](NC(=O)CCCCCCCCCCCNC(=O)CC(=O)Nc2cccc(Sc3ncc(N4CCC(C)(N)CC4)nc3N)c2Cl)C(C)(C)C)cc1 (single isomer, unassigned)	93%	> 95%	–	–	–
Cc1ncsc1-c1ccc([C@H](C)NC(=O)[C@@H]2C[C@@H](O)CN2C(=O)[C@@H](NC(=O)CCCCCCCCCCN2CCN(CC(=O)Nc3cccc(Sc4ncc(N5CCC(C)(N)CC5)nc4N)c3Cl)CC2)C(C)(C)C)cc1 (single isomer, unassigned)	> 95%	85%	47%	–	–
Cc1ncsc1-c1ccc([C@H](C)NC(=O)[C@@H]2C[C@@H](O)CN2C(=O)[C@@H](NC(=O)CCCCCCCCNC(=O)CC(=O)Nc2cccc(Sc3ncc(N4CCC(C)(N)CC4)nc3N)c2Cl)C(C)(C)C)cc1 (single isomer, unassigned)	80%	81%	–	–	–
Cc1ncsc1-c1ccc([C@H](C)NC(=O)[C@@H]2C[C@@H](O)CN2C(=O)[C@@H](NC(=O)CCCCNC(=O)CC(=O)Nc2cccc(Sc3ncc(N4CCC(C)(N)CC4)nc3N)c2Cl)C(C)(C)C)cc1 (single isomer, unassigned)	6%	13%	–	–	–
Cc1ncsc1-c1ccc([C@H](C)NC(=O)[C@@H]2C[C@@H](O)CN2C(=O)[C@@H](NC(=O)CCNC(=O)CC(=O)Nc2cccc(Sc3ncc(N4CCC(C)(N)CC4)nc3N)c2Cl)C(C)(C)C)cc1	0%	4%	–	–	–
Cc1ncsc1-c1ccc([C@H](C)NC(=O)[C@@H]2C[C@@H](O)CN2C(=O)[C@@H](NC(=O)CCCCN2CCN(CCCCNC(=O)CCC(=O)Nc3cccc(Sc4ncc(N5CCC(C)(N)CC5)nc4N)c3Cl)CC2)C(C)(C)C)cc1 (single isomer, unassigned)	82%	0%	9%	–	–
Cc1ncsc1-c1ccc([C@H](C)NC(=O)[C@@H]2C[C@@H](O)CN2C(=O)[C@@H](NC(=O)CCCCCCCNC(=O)CC(=O)Nc2cccc(Sc3ncc(N4CCC(C)(N)CC4)nc3N)c2Cl)C(C)(C)C)cc1 (single isomer, unassigned)	14%	20%	–	–	–
Cc1ncsc1-c1ccc([C@H](C)NC(=O)[C@@H]2C[C@@H](O)CN2C(=O)[C@@H](NC(=O)CCCCCCCOc2ccc(NC(=O)CCC(=O)Nc3cccc(Sc4ncc(N5CCC(C)(N)CC5)nc4N)c3Cl)cc2)C(C)(C)C)cc1	> 95%	> 95%	> 95%	–	–
Cc1ncsc1-c1ccc([C@H](C)NC(=O)[C@@H]2C[C@@H](O)CN2C(=O)[C@@H](NC(=O)CCCCCCCCCCNC(=O)CC(=O)Nc2cccc(Sc3ncc(N4CCC(C)(N)CC4)nc3N)c2Cl)C(C)(C)C)cc1 (single isomer, unassigned)	> 95%	> 95%	–	–	–
Cc1ncsc1-c1ccc([C@H](C)NC(=O)[C@@H]2C[C@@H](O)CN2C(=O)[C@@H](NC(=O)CCCCCCCCCCNC(=O)CCC(=O)Nc2cccc(Sc3ncc(N4CCC(C)(N)CC4)nc3N)c2Cl)C(C)(C)C)cc1	> 95%	> 95%	–	–	–
CC1(N)CCN(c2cnc(-c3cccc(Cl)c3Cl)c(N)n2)CC1	–	–	–	1 µM	18.2 µM
Cc1ncsc1-c1ccc([C@H](C)NC(=O)[C@@H]2C[C@@H](O)CN2C(=O)[C@@H](NC(=O)CCCCCCNC(=O)CC(=O)Nc2cccc(Sc3ncc(N4CCC(C)(N)CC4)nc3N)c2Cl)C(C)(C)C)cc1 (single isomer, unassigned)	0%	0%	–	–	–
CC(=O)Nc1cccc(Sc2ncc(N3CCC(C)(N)CC3)nc2N)c1Cl	–	–	–	6.6 µM	39.4 µM
Cc1ncsc1-c1ccc([C@H](C)NC(=O)[C@@H]2C[C@@H](O)CN2C(=O)[C@@H](NC(=O)CCCNC(=O)CC(=O)Nc2cccc(Sc3ncc(N4CCC(C)(N)CC4)nc3N)c2Cl)C(C)(C)C)cc1 (single isomer, unassigned)	7%	9%	–	–	–
Cc1ncsc1-c1ccc([C@H](C)NC(=O)[C@@H]2C[C@@H](O)CN2C(=O)[C@@H](NC(=O)COCCOCCOCCOCCNC(=O)CCC(=O)Nc2cccc(Sc3ncc(N4CCC(C)(N)CC4)nc3N)c2Cl)C(C)(C)C)cc1 (single isomer, unassigned)	> 95%	53%	95%	–	–
